Source: ChEMBL document CHEMBL4428070, “Design, synthesis, and evaluation of 4,6-diaminonicotinamide derivatives as novel and potent immunomodulators targeting JAK3” (Bioorg Med Chem, 2016)
Values belong to the compound of their own block, whether it stands above or below them.

What was measured:
[1] = target: Tyrosine-protein kinase JAK1 (Homo sapiens, UniProt P23458); assay: Inhibition of human JAK1 assessed as reduction in phosphorylation of Biotin-Lyn-Substrate-2 after 1 hr in presence of ATP by ELISA
Sequence of Tyrosine-protein kinase JAK1 (P23458 whole entry): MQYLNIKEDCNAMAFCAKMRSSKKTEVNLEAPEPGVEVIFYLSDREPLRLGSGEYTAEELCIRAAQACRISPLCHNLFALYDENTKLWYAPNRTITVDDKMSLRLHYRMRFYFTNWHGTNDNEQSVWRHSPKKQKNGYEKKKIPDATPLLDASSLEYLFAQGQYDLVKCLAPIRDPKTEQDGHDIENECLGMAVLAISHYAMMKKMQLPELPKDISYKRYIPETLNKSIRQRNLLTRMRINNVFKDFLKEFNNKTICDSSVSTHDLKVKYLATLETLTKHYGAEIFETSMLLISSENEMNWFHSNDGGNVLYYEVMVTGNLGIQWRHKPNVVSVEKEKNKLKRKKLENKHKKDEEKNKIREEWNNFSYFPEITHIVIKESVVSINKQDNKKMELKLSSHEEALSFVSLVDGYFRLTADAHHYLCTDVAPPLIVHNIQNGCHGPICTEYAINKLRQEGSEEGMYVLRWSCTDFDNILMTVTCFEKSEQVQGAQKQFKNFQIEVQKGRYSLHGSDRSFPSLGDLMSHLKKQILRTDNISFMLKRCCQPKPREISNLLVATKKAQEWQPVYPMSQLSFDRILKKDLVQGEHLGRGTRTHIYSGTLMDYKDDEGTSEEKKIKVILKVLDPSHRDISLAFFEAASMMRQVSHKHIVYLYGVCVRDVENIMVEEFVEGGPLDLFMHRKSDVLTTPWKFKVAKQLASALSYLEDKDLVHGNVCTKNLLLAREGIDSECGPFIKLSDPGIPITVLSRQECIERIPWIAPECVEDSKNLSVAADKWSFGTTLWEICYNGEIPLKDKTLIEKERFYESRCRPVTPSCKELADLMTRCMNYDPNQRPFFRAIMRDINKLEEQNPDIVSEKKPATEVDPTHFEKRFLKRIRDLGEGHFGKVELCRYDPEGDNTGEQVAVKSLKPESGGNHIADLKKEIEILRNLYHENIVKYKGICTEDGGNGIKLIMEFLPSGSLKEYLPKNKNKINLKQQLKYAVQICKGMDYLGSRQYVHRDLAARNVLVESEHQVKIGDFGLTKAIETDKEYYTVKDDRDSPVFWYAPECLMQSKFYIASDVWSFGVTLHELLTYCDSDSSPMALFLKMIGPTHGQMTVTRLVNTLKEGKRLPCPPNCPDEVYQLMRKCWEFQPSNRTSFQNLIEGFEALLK

[2] = target: Voltage-gated inwardly rectifying potassium channel KCNH2 (Homo sapiens, UniProt Q12809); assay: Inhibition of human ERG expressed in CHO-K1 cells after 10 mins by Rb efflux assay; format: cell-based
Sequence of Voltage-gated inwardly rectifying potassium channel KCNH2 (Q12809 whole entry): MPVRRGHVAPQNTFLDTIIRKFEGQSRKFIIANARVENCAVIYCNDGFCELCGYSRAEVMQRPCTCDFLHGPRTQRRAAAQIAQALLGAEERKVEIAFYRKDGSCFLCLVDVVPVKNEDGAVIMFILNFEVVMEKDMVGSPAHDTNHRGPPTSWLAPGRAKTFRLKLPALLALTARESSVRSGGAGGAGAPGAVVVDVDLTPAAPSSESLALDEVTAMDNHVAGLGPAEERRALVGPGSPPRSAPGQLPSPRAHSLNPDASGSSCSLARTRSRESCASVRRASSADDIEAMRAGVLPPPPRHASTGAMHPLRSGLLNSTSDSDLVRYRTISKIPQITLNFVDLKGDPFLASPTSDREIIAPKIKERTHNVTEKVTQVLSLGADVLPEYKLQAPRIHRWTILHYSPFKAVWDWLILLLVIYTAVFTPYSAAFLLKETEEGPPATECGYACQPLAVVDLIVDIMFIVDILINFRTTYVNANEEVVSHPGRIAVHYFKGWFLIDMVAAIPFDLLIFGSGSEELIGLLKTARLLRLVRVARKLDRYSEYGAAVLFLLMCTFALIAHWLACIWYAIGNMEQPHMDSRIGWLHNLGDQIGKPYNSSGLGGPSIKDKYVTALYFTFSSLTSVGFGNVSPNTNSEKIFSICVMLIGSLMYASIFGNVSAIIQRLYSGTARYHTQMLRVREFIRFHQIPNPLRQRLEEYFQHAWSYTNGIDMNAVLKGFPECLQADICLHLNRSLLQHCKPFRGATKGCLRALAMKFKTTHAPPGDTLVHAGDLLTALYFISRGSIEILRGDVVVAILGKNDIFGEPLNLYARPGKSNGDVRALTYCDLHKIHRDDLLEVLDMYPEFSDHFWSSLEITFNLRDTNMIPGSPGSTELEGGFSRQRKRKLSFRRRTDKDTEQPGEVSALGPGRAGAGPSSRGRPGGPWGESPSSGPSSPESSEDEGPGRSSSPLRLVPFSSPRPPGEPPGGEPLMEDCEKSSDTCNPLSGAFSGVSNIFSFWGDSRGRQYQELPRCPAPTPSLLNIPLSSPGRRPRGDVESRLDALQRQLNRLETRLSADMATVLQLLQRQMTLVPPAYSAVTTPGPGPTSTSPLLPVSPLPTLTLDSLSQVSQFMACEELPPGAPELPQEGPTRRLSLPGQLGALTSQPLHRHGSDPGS

[3] = target: T1, Tyrosine-protein kinase JAK3 (Homo sapiens, UniProt P52333); assay: Inhibition of human JAK3 assessed as reduction in phosphorylation of Biotin-Lyn-Substrate-2 after 1 hr in presence of ATP by ELISA
T1 sequence (P52333 whole entry): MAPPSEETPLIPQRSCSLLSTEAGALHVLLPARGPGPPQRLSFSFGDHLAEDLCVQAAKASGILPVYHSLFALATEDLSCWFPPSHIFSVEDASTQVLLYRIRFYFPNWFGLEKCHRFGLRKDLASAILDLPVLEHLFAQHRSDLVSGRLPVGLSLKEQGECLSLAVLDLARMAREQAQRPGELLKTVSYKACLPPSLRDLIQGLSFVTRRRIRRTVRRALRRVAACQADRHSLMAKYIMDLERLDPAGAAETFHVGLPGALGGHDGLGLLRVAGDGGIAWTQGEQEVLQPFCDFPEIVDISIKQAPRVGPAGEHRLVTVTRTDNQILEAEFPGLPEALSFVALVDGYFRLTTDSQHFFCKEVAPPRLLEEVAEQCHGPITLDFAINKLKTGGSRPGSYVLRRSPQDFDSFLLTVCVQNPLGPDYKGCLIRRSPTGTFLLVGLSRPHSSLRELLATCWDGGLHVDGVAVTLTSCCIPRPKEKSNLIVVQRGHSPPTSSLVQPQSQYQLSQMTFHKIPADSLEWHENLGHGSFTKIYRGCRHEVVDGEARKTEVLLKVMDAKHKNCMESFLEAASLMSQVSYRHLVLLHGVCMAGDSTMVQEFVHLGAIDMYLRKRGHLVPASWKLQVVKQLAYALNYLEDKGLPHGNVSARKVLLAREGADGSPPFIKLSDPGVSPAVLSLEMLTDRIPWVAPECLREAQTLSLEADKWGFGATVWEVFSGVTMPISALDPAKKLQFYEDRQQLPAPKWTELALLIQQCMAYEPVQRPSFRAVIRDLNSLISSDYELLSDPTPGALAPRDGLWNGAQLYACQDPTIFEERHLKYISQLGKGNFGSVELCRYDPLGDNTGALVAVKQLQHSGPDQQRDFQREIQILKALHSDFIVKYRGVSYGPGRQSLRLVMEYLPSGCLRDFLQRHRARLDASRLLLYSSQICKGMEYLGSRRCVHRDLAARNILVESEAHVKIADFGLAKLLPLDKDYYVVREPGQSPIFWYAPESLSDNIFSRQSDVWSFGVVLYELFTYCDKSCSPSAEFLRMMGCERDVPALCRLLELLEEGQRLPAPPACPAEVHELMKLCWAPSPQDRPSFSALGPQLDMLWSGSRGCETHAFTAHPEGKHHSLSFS

[4] = target: Tyrosine-protein kinase JAK2 (Homo sapiens, UniProt O60674); assay: Inhibition of human JAK2 assessed as reduction in phosphorylation of Biotin-Lyn-Substrate-2 after 1 hr in presence of ATP by ELISA
[5] = target: Tyrosine-protein kinase JAK3 (Homo sapiens) (UniProt P52333); assay: Inhibition of human JAK3 assessed as phosphorylation of Biotin-Lyn-Substrate-2 at 1 uM after 1 hr in presence of ATP by ELISA
[6] = Oral bioavailability in rat at 1 mg/kg; format: ADME, organism-based; conditions: in vivo
[7] = AUC (0 to 24 hrs) in rat at 1 mg/kg, iv; format: ADME, organism-based; design: dose 1 mg/kg, time < 24 hr, route intravenous; conditions: in vivo
Rattus norvegicus [8] = assay: Immunomodulatory activity in ACI-to-Lewis rat heterotopic cardiac transplant model assessed as cardiac allograft survival at 10 mg/kg, po coadministered with tacrolimus at 0.02 mg/kg, im dosed from day of transplantation once daily for 14 consecutive days; format: functional
Summary of the method: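 ACI rat hearts transplanted heterotopically into Lewis recipients. Oral drug given once daily for 14 consecutive days starting on the day of operation. In the combination arm, tacrolimus was given intramuscularly once daily. Cardiac allograft survival was checked by daily palpation for 28 days and expressed as median survival time (MST).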

[9] = target: Focal adhesion kinase 1 (Homo sapiens) (UniProt Q05397); assay: Inhibition of FAK (unknown origin) at 1 uM
[10] = target: Mitogen-activated protein kinase kinase kinase 9 (Homo sapiens) (UniProt P80192); assay: Inhibition of MLK1 (unknown origin) at 0.1 uM
Sequence of Mitogen-activated protein kinase kinase kinase 9 (Homo sapiens) (P80192 whole entry, looked up): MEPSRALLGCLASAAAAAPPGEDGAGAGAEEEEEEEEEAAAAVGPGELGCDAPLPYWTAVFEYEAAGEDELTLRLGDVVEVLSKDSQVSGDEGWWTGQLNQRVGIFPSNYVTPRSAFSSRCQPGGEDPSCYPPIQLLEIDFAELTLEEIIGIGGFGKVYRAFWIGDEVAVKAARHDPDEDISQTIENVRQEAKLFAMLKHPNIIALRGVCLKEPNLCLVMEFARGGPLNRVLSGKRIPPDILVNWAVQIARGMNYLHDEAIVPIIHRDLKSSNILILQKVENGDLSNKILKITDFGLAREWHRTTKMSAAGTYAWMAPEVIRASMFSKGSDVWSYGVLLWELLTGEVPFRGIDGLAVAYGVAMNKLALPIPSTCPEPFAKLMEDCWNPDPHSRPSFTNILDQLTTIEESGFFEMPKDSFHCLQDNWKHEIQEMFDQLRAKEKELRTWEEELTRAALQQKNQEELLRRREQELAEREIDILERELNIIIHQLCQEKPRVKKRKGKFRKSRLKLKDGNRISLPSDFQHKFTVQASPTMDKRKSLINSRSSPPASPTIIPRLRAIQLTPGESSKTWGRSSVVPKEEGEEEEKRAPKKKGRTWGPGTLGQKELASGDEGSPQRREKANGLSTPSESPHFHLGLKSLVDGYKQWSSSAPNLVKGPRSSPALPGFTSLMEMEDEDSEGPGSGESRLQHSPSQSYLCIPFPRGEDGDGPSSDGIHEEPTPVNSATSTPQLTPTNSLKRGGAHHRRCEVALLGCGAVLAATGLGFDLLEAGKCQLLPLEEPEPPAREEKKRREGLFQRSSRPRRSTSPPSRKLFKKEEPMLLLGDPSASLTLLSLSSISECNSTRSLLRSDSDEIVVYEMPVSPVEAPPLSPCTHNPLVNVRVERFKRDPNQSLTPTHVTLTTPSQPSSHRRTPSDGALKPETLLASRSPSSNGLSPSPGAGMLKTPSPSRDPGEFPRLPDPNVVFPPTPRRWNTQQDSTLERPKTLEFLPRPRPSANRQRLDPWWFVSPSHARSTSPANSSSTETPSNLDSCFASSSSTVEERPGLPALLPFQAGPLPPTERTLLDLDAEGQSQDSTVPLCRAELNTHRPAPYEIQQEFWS

[11] = target: Tyrosine-protein kinase ABL1 (Homo sapiens) (UniProt P00519); assay: Inhibition of ABL (unknown origin) at 1 uM
[12] = target: T2, CDK2/Cyclin A2 (Homo sapiens) (UniProt P24941+P20248); assay: Inhibition of CDK2/CycA (unknown origin) at 0.1 uM; format: protein-complex assay
[13] = Total clearance in rat at 1 mg/kg, iv; format: ADME, organism-based; conditions: in vivo
[14] = target: Mitogen-activated protein kinase kinase kinase 9 (Homo sapiens) (UniProt P80192); assay: Inhibition of MLK1 (unknown origin) at 1 uM
[15] = target: RAC-alpha serine/threonine-protein kinase (Homo sapiens) (UniProt P31749); assay: Inhibition of AKT1 (unknown origin) at 1 uM
[16] = target: Tyrosine-protein kinase ZAP-70 (Homo sapiens) (UniProt P43403); assay: Inhibition of ZAP70 (unknown origin) at 1 uM
[17] = target: Casein kinase I isoform delta (Homo sapiens) (UniProt P48730); assay: Inhibition of CK1delta (unknown origin) at 1 uM
[18] = target: Serine/threonine-protein kinase Chk1 (Homo sapiens) (UniProt O14757); assay: Inhibition of CHK1 (unknown origin) at 1 uM
[19] = target: Angiopoietin-1 receptor (Homo sapiens) (UniProt Q02763); assay: Inhibition of TIE2 (unknown origin) at 1 uM
[20] = target: T2, CDK2/Cyclin A2 (Homo sapiens); assay: Inhibition of CDK2/CycA (unknown origin) at 1 uM; format: protein-complex assay
[21] = target: Bone morphogenetic protein receptor type-1A (Homo sapiens) (UniProt P36894); assay: Inhibition of BMPR1A (unknown origin) at 1 uM
Sequence of Bone morphogenetic protein receptor type-1A (Homo sapiens) (P36894 whole entry): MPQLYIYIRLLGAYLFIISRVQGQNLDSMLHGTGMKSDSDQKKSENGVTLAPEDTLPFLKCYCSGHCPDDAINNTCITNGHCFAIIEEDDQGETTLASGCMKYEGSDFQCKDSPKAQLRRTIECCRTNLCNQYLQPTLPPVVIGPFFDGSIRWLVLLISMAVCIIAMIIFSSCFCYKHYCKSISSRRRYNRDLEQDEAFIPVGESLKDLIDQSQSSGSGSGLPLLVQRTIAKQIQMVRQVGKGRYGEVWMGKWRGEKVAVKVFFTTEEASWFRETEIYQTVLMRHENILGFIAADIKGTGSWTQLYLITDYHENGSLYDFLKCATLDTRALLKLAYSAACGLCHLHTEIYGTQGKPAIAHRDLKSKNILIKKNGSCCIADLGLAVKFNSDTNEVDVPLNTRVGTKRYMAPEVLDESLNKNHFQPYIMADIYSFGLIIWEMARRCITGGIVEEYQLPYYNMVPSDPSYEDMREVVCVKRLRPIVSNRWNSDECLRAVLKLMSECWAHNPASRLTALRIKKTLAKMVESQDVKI

[22] = target: Tyrosine-protein kinase BTK (Homo sapiens) (UniProt Q06187); assay: Inhibition of BTK (unknown origin) at 1 uM
[23] = target: Receptor tyrosine-protein kinase erbB-2 (Homo sapiens) (UniProt P04626); assay: Inhibition of HER2 (unknown origin) at 1 uM
[24] = target: Aurora kinase C (Homo sapiens) (UniProt Q9UQB9); assay: Inhibition of AurC (unknown origin) at 1 uM
Sequence of Aurora kinase C (Homo sapiens) (Q9UQB9 whole entry): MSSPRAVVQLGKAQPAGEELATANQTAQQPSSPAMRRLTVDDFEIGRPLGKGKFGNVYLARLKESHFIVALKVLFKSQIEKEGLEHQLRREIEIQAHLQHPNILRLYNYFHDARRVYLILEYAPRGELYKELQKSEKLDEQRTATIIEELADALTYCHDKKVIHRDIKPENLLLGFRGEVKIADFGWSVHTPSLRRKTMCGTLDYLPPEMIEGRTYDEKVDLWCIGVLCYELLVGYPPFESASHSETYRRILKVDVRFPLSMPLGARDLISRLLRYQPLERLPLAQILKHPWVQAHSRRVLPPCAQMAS

[25] = Effective permeability of the compound at pH 6.5 by PAMPA; format: ADME; conditions: read-out: Peff
Summary of the method: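 Parallel artificial membrane permeability assay, donor buffer pH 6.5; effective permeability reported in cm/sec (n=3).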

[26] = target: T2, CDK2/Cyclin A2 (Homo sapiens); assay: Inhibition of CDK2/CycA (unknown origin) at 0.01 uM; format: protein-complex assay
[27] = Tmax in rat at 1 mg/kg, po; format: ADME, organism-based; conditions: in vivo
[28] = target: Epidermal growth factor receptor (Homo sapiens) (UniProt P00533); assay: Inhibition of EGFR (unknown origin) at 1 uM
[29] = target: High affinity nerve growth factor receptor (Homo sapiens) (UniProt P04629); assay: Inhibition of TRKA (unknown origin) at 0.1 uM
Sequence of High affinity nerve growth factor receptor (Homo sapiens) (P04629 33-796 limits assumed): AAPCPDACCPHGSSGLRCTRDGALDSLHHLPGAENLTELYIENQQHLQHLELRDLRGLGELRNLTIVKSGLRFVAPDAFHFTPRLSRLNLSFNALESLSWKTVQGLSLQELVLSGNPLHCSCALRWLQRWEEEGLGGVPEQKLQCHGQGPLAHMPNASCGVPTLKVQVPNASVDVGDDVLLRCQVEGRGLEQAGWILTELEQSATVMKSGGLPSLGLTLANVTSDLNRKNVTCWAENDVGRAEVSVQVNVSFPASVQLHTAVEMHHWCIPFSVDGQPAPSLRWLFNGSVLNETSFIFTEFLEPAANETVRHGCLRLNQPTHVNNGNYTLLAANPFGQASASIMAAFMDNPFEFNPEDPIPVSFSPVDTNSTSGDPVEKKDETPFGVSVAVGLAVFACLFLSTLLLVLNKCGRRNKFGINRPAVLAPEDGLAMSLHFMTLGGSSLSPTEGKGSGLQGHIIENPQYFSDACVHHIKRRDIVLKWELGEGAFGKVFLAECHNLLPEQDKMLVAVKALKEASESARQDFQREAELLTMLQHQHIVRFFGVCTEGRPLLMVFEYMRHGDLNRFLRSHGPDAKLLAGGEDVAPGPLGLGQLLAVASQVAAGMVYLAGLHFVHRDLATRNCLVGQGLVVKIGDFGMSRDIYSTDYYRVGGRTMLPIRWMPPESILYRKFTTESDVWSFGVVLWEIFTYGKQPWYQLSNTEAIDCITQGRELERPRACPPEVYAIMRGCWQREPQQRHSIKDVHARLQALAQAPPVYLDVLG

[30] = target: Mitogen-activated protein kinase kinase kinase 9 (Homo sapiens) (UniProt P80192); assay: Inhibition of MLK1 (unknown origin) at 0.01 uM
[31] = target: High affinity nerve growth factor receptor (Homo sapiens) (UniProt P04629); assay: Inhibition of TRKA (unknown origin) at 0.01 uM
[32] = Intrinsic clearance in rat liver microsomes in presence of NADPH; format: ADME, Microsome; conditions: read-out: CLH
Summary of the method: (§1)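 Incubation with rat or human liver microsomes plus NADPH-generating system; intrinsic clearance expressed as mL/min/kg (n=2).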

[33] = target: High affinity nerve growth factor receptor (Homo sapiens) (UniProt P04629); assay: Inhibition of TRKA (unknown origin) at 1 uM
[34] = target: Calcium/calmodulin-dependent protein kinase type II subunit alpha (Homo sapiens) (UniProt Q9UQM7); assay: Inhibition of CaMK2alpha (unknown origin) at 1 uM
[35] = Volume of distribution at steady state in rat at 1 mg/kg, iv; format: ADME, organism-based; conditions: in vivo, read-out: Vdss
[36] = Intrinsic clearance in human liver microsomes in presence of NADPH; format: ADME, Microsome; conditions: read-out: CLH; summary of the method: as §1
[37] = target: Ephrin type-A receptor 2 (Homo sapiens) (UniProt P29317); assay: Inhibition of EPHA2 (unknown origin) at 1 uM
[38] = Cmax in rat at 1 mg/kg, po; format: ADME, organism-based; design: dose 1 mg/kg, route oral; conditions: in vivo
[39] = AUC (0 to 24 hrs) in rat at 1 mg/kg, po; format: ADME, organism-based; design: dose 1 mg/kg, time < 24 hr, route oral; conditions: in vivo
[40] = Half life in rat at 1 mg/kg, iv; format: ADME, organism-based; conditions: in vivo
Rattus norvegicus [41] = assay: Immunomodulatory activity in ACI-to-Lewis rat heterotopic cardiac transplant model assessed as mean survival time at 0.02 mg/kg, im dosed from day of transplantation once daily for 14 consecutive days measured for 28 days; format: functional

SMILES: Cc1nc2cc(Nc3cc(NC4CCN(c5ccc(C#N)cn5)CC4)c(C(N)=O)cn3)ccc2o1
IC50 [4]: 400 nM | IC50 [3]: 22 nM

SMILES: CN(c1ccccc1)c1cc(NCc2ccccc2)c(C(N)=O)cn1
inhibition [5]: 40% | IC50 [3]: > 1000 nM

SMILES: Cc1nccc(Nc2cc(NC3CCN(c4ccc(C#N)cc4)CC3)c(C(N)=O)cn2)n1
bioavailability [6]: 23.6% | AUC(0-t) at 24 h [7]: 1180 ng·h/mL | MST (Rattus norvegicus [8]): 22.5 days | inhibition [9]: 18% | inhibition [10]: 84% | inhibition [11]: 54% | inhibition [12]: 76% | clearance [13]: 14.3 mL/min/kg | inhibition [14]: 96% | inhibition [15]: 10% | IC50 [4]: 3.5 nM | inhibition [16]: -2% | inhibition [17]: 25% | inhibition [18]: 33% | inhibition [19]: 8% | inhibition [20]: 96% | inhibition [21]: 3% | inhibition [22]: 49% | inhibition [23]: 14% | IC50 [1]: 4.2 nM | inhibition [24]: 28% | Papp [25]: > 30 ×10⁻⁶ cm/s | inhibition [26]: 27% | Tmax [27]: 24 min | IC50 [2]: > 100 µM | inhibition [28]: 19% | inhibition [29]: 49% | inhibition [30]: 26% | inhibition [31]: 8% | CLint scaled [32]: 146 mL/min/kg | inhibition [33]: 94% | inhibition [34]: -1% | Vd [35]: 3.5 L/kg | CLint scaled [36]: 109 mL/min/kg | inhibition [37]: 11% | Cmax [38]: 52.9 ng/mL | AUC(0-t) at 24 h [39]: 278 ng·h/mL | half-life [40]: 204 min

SMILES: Cc1nc2ccc(Nc3cc(NC4CCN(c5ccc(C#N)cn5)CC4)c(C(N)=O)cn3)cc2o1
IC50 [4]: 130 nM | IC50 [3]: 25 nM

SMILES: N#Cc1ccc(N2CCC(Nc3cc(Nc4ccccc4)ncc3C(N)=O)CC2)nc1
IC50 [4]: 190 nM | IC50 [3]: 18 nM

SMILES: C=CC[C@@H]1/C=C(\C)C[C@H](C)C[C@H](OC)[C@H]2O[C@@](O)(C(=O)C(=O)N3CCCC[C@H]3C(=O)O[C@H](/C(C)=C/[C@@H]3CC[C@@H](O)[C@H](OC)C3)[C@H](C)[C@@H](O)CC1=O)[C@H](C)C[C@@H]2OC [TACROLIMUS ANHYDROUS]
MST (Rattus norvegicus [41]): 6.5 days

SMILES: NC(=O)c1cnc(N)cc1NCc1ccccc1
inhibition [5]: 41% | IC50 [3]: > 1000 nM

SMILES: Cc1nccc(Nc2cc(NC3CCN(c4ccc(C#N)cn4)CC3)c(C(N)=O)cn2)n1
IC50 [4]: 3.2 nM | IC50 [1]: 5.4 nM | IC50 [2]: 8.1 µM

SMILES: C[C@@H]1CCCC[C@@H]1Nc1cc(Nc2ccccc2)ncc1C(N)=O
IC50 [3]: 37 nM

SMILES: Cc1nccc(Nc2cc(N[C@@H]3CCN(c4ccc(C#N)cn4)C[C@@H]3F)c(C(N)=O)cn2)n1
IC50 [1]: 0.24 nM | IC50 [2]: > 100 µM

More lines, in order of falling IC50 [3], values ahead:

IC50 [4]: 5.3 nM | IC50 [1]: 6.7 nM | IC50 [3]: 1.1 nM
SMILES: Cc1cnc(Nc2cc(NC3CCN(c4ccc(C#N)cn4)CC3)c(C(N)=O)cn2)cn1
IC50 [2]: 4.8 µM

IC50 [4]: 4 nM | IC50 [1]: 1.9 nM | IC50 [3]: 1 nM
SMILES: Cc1cncc(Nc2cc(NC3CCN(c4ccc(C#N)cn4)CC3)c(C(N)=O)cn2)n1
IC50 [2]: 5.4 µM

IC50 [4]: 4.1 nM | IC50 [1]: 2.5 nM | IC50 [3]: 0.72 nM
SMILES: N#Cc1ccc(N2CCC(Nc3cc(Nc4cnccn4)ncc3C(N)=O)CC2)nc1
IC50 [2]: 7.7 µM

IC50 [4]: 5.5 nM | IC50 [1]: 3.5 nM | IC50 [3]: 0.61 nM
SMILES: N#Cc1ccc(N2CCC(Nc3cc(Nc4ccncn4)ncc3C(N)=O)CC2)nc1
IC50 [2]: 17 µM

IC50 [1]: 2.9 nM | IC50 [3]: 0.46 nM
SMILES: N#Cc1ccc(N2CCC(Nc3cc(Nc4ccccn4)ncc3C(N)=O)CC2)nc1
IC50 [2]: 0.36 µM
